{"source": "ChEMBL document CHEMBL4680130", "about": "“Substituted 4-phenylthiazoles: Development of potent and selective A, A and dual A/A adenosine receptor antagonists” (Eur J Med Chem, 2020)", "key": {"[1]": {"target": "T1, Adenosine receptor A3 (Homo sapiens, UniProt P0DMS8)", "T1 sequence (P0DMS8 whole entry)": "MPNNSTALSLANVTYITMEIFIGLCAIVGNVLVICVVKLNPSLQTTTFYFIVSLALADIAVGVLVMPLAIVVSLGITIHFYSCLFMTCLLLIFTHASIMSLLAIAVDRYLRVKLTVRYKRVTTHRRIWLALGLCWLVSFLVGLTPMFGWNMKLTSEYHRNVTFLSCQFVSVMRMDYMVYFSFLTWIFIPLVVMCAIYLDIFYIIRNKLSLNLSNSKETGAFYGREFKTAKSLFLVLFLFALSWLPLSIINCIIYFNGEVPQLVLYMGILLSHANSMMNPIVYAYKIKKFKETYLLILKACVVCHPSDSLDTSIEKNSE", "test": "Displacement of [3H]PSB-11 from human adenosine receptor A3 expressed in CHO cell membranes incubated for 60 mins by radioligand competition assay", "parameters": "species or system Cell membrane"}, "[2]": {"target": "T2, Adenosine receptor A1 (Rattus norvegicus, UniProt P25099)", "T2 sequence (P25099 whole entry)": "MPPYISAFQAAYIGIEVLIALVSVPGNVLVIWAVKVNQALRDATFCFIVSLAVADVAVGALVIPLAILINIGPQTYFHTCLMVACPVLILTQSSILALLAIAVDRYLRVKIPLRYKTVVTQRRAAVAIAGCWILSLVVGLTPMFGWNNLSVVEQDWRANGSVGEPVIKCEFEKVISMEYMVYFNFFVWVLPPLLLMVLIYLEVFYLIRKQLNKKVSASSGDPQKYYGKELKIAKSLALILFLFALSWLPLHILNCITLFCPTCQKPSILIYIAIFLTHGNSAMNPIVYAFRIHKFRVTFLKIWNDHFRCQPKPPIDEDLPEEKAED", "test": "Displacement of [3H]CCPA from adenosine receptor A1 in rat brain cortex membranes incubated for 90 mins by radioligand competition assay", "type": "cell membranes, Cell membrane"}, "[3]": {"target": "T2, Adenosine receptor A1", "test": "Displacement of [3H]DPCPX from rat brain cortical membrane A1AR in absence of GTP by scintillation counting analysis", "type": "cell membranes, Cortex, Cell membrane"}, "[4]": {"target": "T3, Adenosine receptor A2b (Rattus norvegicus) (UniProt P29276)", "T3 sequence (whole entry)": "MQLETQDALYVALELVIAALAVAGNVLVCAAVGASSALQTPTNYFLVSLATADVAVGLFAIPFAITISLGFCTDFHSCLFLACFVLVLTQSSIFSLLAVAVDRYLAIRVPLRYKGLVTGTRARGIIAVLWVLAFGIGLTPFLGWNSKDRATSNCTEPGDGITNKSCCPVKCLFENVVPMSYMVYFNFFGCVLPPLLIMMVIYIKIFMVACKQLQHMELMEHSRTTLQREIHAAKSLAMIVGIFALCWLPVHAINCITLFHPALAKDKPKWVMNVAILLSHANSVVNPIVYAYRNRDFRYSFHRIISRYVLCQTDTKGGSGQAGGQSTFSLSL", "test": "Displacement of [3H]PSB-603 from rat adenosine receptor A2B expressed in CHO cell membranes at 0.1 uM incubated for 75 mins by radioligand competition assay relative to control", "conditions": "Cell membrane", "procedure,_shortened": "(§1)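 CHO membranes expressing human or rat A2B, [3H]PSB-603 0.3 nM. Nonspecific binding defined by 10 µM DPCPX. Preincubated 20 min with adenosine deaminase, then 75 min at rt in Tris-HCl pH 7.4 with 2.5% DMSO. Filters washed with ice-cold 50 mM Tris-HCl containing 0.1% BSA; scintillation counting.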"}, "[5]": {"target": "Adenosine receptor A2a (Homo sapiens, UniProt P29274)", "sequence (P29274 whole entry)": "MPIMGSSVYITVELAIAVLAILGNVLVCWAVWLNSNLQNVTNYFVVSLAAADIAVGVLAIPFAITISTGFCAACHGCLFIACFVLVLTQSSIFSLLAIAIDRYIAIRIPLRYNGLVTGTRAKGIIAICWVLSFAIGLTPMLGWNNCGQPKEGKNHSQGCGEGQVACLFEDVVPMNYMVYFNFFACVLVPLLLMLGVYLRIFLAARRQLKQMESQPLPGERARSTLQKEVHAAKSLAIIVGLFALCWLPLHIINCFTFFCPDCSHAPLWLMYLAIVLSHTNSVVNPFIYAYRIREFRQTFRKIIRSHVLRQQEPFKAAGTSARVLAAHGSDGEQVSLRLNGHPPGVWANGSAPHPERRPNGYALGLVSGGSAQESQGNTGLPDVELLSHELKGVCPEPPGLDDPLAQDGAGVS", "test": "Displacement of [3H]MSX2 from human adenosine receptor A2A expressed in HEK293 cell membranes at 0.1 uM incubated for 30 mins by radioligand competition assay relative to control", "conditions": "Cell membrane, in the assay text read “at 1 uM” for “at 0.1 uM”", "procedure,_shortened": "(§2)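 A2A binding, [3H]MSX-2 1.0 nM. Membranes: rat brain striatum, or HEK293 cells expressing human A2A. Adenosine deaminase preincubation 20 min, then 30 min at rt in 50 mM Tris-HCl pH 7.4 with 2.5% DMSO. Nonspecific binding defined by 50 µM NECA. GF/B filtration, scintillation counting. Single-concentration percent inhibition, ≥3 experiments in duplicate or triplicate.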"}, "[6]": {"target": "T4, Adenosine receptor A3 (Homo sapiens) (UniProt P0DMS8)", "T4 sequence (whole entry)": "T1 sequence (P0DMS8 whole entry)", "test": "Displacement of [3H]PSB-11 from human adenosine receptor A3 expressed in CHO cell membranes at 0.1 uM incubated for 60 mins by radioligand competition assay", "conditions": "Cell membrane, filed as antagonist, dose 0.1 µM", "procedure,_shortened": "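CHO membranes expressing human A3, [3H]PSB-11 0.5 nM. Nonspecific binding defined by 100 µM R-PIA. Adenosine deaminase preincubation 20 min, then 60 min at rt in 50 mM Tris-HCl pH 7.4 with 2.5% DMSO. Filtered on GF/B, scintillation counted.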"}, "[7]": {"target": "T5, Adenosine receptor A3 (Rattus norvegicus, UniProt P28647)", "T5 sequence (P28647 whole entry)": "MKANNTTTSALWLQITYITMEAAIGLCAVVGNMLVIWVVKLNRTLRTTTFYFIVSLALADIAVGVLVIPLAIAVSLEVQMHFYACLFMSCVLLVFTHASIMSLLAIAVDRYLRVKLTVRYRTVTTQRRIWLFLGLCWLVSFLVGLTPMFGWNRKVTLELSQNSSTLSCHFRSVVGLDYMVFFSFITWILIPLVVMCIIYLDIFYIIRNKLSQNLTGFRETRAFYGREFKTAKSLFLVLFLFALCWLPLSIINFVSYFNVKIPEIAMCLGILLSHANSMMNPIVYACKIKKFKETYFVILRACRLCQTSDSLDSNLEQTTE", "test": "Displacement of [3H]NECA from rat adenosine receptor A3 expressed in CHO cell membranes incubated for 60 mins by radioligand competition assay", "parameters": "species or system Cell membrane"}, "[8]": {"target": "Adenosine receptor A2a (Rattus norvegicus) (UniProt P30543)", "sequence (P30543 whole entry)": "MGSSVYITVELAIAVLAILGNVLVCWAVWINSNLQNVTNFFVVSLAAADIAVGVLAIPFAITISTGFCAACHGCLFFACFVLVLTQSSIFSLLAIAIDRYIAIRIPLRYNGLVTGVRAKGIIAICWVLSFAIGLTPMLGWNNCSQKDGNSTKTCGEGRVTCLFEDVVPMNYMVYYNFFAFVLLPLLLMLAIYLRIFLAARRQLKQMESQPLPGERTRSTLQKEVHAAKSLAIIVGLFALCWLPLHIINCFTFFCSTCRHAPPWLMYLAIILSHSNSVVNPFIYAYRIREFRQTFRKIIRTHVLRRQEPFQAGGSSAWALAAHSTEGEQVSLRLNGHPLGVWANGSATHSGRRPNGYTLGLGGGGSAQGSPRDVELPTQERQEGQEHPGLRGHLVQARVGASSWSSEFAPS", "test": "Displacement of [3H]MSX2 from adenosine receptor A2A in rat brain striatum membranes at 0.1 uM incubated for 30 mins by radioligand competition assay relative to control", "conditions": "Cell membrane", "procedure,_shortened": "as §2"}, "[9]": {"target": "T6, Adenosine receptor A2b (Homo sapiens, UniProt P29275)", "T6 sequence (P29275 whole entry)": "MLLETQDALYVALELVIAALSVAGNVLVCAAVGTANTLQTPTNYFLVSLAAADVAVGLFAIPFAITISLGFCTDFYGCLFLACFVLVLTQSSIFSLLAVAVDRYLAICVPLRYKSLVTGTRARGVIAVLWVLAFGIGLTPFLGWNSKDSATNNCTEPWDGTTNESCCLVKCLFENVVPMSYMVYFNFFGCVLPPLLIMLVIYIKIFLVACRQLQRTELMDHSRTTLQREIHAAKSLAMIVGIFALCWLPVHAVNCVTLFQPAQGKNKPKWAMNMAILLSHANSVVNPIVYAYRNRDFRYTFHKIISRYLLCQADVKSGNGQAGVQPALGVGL", "test": "Displacement of [3H]PSB-603 from human adenosine receptor A2B expressed in CHO cell membranes incubated for 75 mins by radioligand competition assay", "parameters": "species or system Cell membrane"}, "[10]": {"target": "T7, Adenosine receptor A2b (Rattus norvegicus, UniProt P29276)", "T7 sequence (P29276 whole entry)": "T3 sequence (whole entry)", "test": "Displacement of [3H]PSB-603 from rat adenosine receptor A2B expressed in CHO cell membranes incubated for 75 mins by radioligand competition assay", "parameters": "species or system Cell membrane", "procedure,_shortened": "as §1"}}, "note": "pIC50, pKi: −log10 of the molar value."}
{"smiles": "COc1ccc(C(=O)Nc2nc(-c3ccccc3)c(C(=O)c3ccc(C)cc3)s2)cc1", "values": [{"measurement": "pKi", "setting": "[1]", "result": "< 6.00"}, {"measurement": "pKi", "setting": "[2]", "result": 9.28}, {"measurement": "pIC50", "setting": "[3]", "result": 10.12}, {"measurement": "inhibition", "setting": "[4]", "result": 7, "unit": "%"}, {"measurement": "inhibition", "setting": "[5]", "result": 28, "unit": "%"}, {"measurement": "inhibition", "setting": "[6]", "result": 45, "unit": "%"}, {"measurement": "pKi", "setting": "[7]", "result": "< 5.00"}, {"measurement": "inhibition", "setting": "[8]", "result": 15, "unit": "%"}, {"measurement": "pKi", "setting": "[9]", "result": "< 7.00"}, {"measurement": "pKi", "setting": "[10]", "result": "< 7.00"}]}
